Measurements: ChEMBL document CHEMBL4024767, “Structure-Guided Discovery of Novel, Potent, and Orally Bioavailable Inhibitors of Lipoprotein-Associated Phospholipase A2” (J Med Chem, 2017)
Active and inactive are the calls of the source. No cut-off for these calls is given here.

Columns and labels:
[1] = Inhibition of recombinant human full length GST-tagged group-7B PLA2 expressed in Escherichia coli Rosetta(DE3) pLysS using 2-thio-PAF as substrate preincubated for 30 min followed by substrate addition measured every minute for 10 mins by DNTB reagent based assay
How it was run: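 Recombinant PLA2-VIIB purified in-house, preincubated 30 min at room temperature with compound and DTNB (10 µL of 2 mM). Substrate solution (50 µM 2-thio-PAF, 50 mM Tris pH 7.2, 1 mM EGTA) then added and absorbance read at 412 nm. IC50 determined.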

[2] = biological target: T1, Platelet-activating factor acetylhydrolase (Rattus norvegicus) (UniProt A6JJ35); experiment: Inhibition of Lp-PLA2 in rat plasma at 250 nM using 2-thio-PAF as substrate preincubated for 30 min followed by substrate addition measured every minute for 10 mins by DNTB reagent based assay by DNTB reagent based assay relative to control
T1 sequence (whole entry): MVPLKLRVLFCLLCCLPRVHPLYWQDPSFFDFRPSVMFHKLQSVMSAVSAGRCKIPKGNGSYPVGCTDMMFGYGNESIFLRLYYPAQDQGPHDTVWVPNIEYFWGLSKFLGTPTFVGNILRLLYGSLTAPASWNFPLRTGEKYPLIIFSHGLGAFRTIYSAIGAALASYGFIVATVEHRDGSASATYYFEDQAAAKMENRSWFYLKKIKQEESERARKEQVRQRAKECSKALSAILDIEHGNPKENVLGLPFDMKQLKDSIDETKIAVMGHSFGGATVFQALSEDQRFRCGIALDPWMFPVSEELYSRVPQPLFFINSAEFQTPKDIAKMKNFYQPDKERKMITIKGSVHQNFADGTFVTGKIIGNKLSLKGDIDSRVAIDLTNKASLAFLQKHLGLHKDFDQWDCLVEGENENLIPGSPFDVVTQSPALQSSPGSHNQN
How it was run: (§1)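 Rat plasma added directly as enzyme source and preincubated 30 min at room temperature with inhibitor at 250 or 50 nM and DTNB (10 µL of 2 mM). Reaction started with substrate solution: 50 µM 2-thio-PAF, 50 mM Tris pH 7.2, 1 mM EGTA. Thiol release read at 412 nm; percent inhibition calculated.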

[3] = biological target: T1, Platelet-activating factor acetylhydrolase (Rattus norvegicus); experiment: Inhibition of Lp-PLA2 in rat plasma at 50 nM using 2-thio-PAF as substrate preincubated for 30 min followed by substrate addition measured every minute for 10 mins by DNTB reagent based assay relative to control; how it was run: as §1
Rattus norvegicus [4] = organism: Rattus norvegicus; conditions: Sprague-Dawley, 3 mg/kg
Rattus norvegicus [5] = organism: Rattus norvegicus; conditions: Sprague-Dawley, 25 mg/kg
Rattus norvegicus [6] = organism: Rattus norvegicus; conditions: Sprague-Dawley, 25 mg/kg; remark: listed apart in the source
[7] = biological target: T2, Platelet-activating factor acetylhydrolase (Homo sapiens, UniProt Q13093); experiment: Inhibition of human recombinant GST-tagged Lp-PLA2 (47 to 429 residues) expressed in Escherichia coli Rosetta(DE3) pLysS using 2-thio-PAF as substrate preincubated for 30 min followed by substrate addition measured every minute for 10 mins by DNTB reagent based assay
T2 sequence (Q13093 whole entry): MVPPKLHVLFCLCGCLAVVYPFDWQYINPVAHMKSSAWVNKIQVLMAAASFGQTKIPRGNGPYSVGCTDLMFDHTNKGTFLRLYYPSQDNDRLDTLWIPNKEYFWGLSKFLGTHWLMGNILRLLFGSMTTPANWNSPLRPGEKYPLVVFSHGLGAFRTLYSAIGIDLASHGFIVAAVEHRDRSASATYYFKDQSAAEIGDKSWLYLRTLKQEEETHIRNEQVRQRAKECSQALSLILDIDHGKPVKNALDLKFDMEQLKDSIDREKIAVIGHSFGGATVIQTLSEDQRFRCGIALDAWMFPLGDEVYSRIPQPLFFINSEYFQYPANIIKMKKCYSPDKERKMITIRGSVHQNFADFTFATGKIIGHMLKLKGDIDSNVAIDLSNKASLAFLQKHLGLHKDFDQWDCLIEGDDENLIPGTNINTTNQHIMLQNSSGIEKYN

[8] = biological target: T3, Platelet-activating factor acetylhydrolase (Homo sapiens) (UniProt Q13093); conditions: 1000 uM
T3 sequence (whole entry): T2 sequence (Q13093 whole entry)

Rattus norvegicus [9] = organism: Rattus norvegicus; conditions: Sprague-Dawley, 25 mg/kg; remark: listed apart in the source

Structure (SMILES) | IC50 [1] [µM] | inhibition [2] [%] | inhibition [3] [%] | inhibition (Rattus norvegicus [4]) | inhibition (Rattus norvegicus [5]) | inhibition (Rattus norvegicus [6]) | IC50 [7] [µM] | inhibition [8] [%] | inhibition (Rattus norvegicus [9])
N#Cc1cc(NS(=O)(=O)c2ccc(NC(=O)N3CCOCC3)cc2)ccc1Oc1ccc(Cl)c(C(F)(F)F)c1 | > 25 | 64 | 27 | – | – | – | – | – | –
CC(=O)Nc1ccc(S(=O)(=O)Nc2ccc(Oc3ccc(Cl)c(C(F)(F)F)c3)c(C#N)c2)cc1 | > 25 | 64 | 32 | – | – | – | – | – | –
CCN(CC)CCN(Cc1ccc(-c2ccc(C(F)(F)F)cc2)cc1)C(=O)Cn1c(SCc2ccc(F)cc2)nc(=O)c2c1CCC2 [DARAPLADIB] | 2 | 97 | 98 | Active | – | – | – | – | –
CC(=O)Nc1ccc(S(=O)(=O)Nc2ccc(Oc3ccc(F)c(C(F)(F)F)c3)c(C#N)c2)cc1 | > 25 | 55 | 23 | – | – | – | – | – | –
N#Cc1cc(NS(=O)(=O)c2ccc(C(=O)O)cc2)ccc1Oc1ccc(Cl)c(C(F)(F)F)c1 | > 25 | 67 | 31 | – | Active | inactive | – | – | –
CC(=O)Nc1ccc(S(=O)(=O)Nc2ccc(Oc3ccc(C#N)c(C(F)(F)F)c3)c(C#N)c2)cc1 | > 25 | 42 | 11 | – | – | – | – | – | –
CS(=O)(=O)Nc1ccc(F)c(F)c1 | – | – | – | – | – | – | 1000 | 55 | –
CC(=O)N(C)c1ccc(S(=O)(=O)Nc2ccc(Oc3ccc(Cl)c(C(F)(F)F)c3)c(C#N)c2)cc1 | > 25 | 45 | 15 | – | – | – | – | – | –
N#Cc1cc(NS(=O)(=O)c2ccc(N3CCNCC3)cc2)ccc1Oc1ccc(Cl)c(C(F)(F)F)c1 | > 25 | 68 | 31 | – | – | – | – | – | –
CC(=O)NCc1ccc(S(=O)(=O)Nc2ccc(Oc3ccc(Cl)c(C(F)(F)F)c3)c(C#N)c2)cc1 | > 25 | 80 | 51 | – | – | – | – | – | –
N#Cc1cc(NS(=O)(=O)c2ccc(N)cc2)ccc1Oc1ccc(Cl)c(C(F)(F)F)c1 | > 25 | 67 | 33 | – | – | – | – | – | Active
N#Cc1cc(NS(=O)(=O)c2ccc(N3CCOCC3)cc2)ccc1Oc1ccc(Cl)c(C(F)(F)F)c1 | > 25 | 48 | 17 | – | – | – | – | – | –
